Test results published in ChEMBL document CHEMBL4196175, “First SAR Study for Overriding NRAS Mutant Driven Acute Myeloid Leukemia” (J Med Chem, 2018).
Calls of active or inactive are those of the source. The rule behind the calls is not given here.

Columns and labels:
BaF3 [1] = test: Induction of apoptosis in mouse BA/F3 cells expressing NRAS-G12D mutant assessed as decrease in MCL1 levels at 1 uM after 24 hrs by Western blot analysis; type: functional, cell-based
Summary of the method: (§1)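 Cells treated 24 h with indicated concentrations (1 µM; 5 µM also used in Ba/F3-NRAS-G12D); cleaved PARP, cleaved caspase 3, bcl-2 and MCL1 detected by western blot with actin as loading control.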

[2] = AUClast in mouse at 10 mg/kg, po; type: ADME, organism-based; parameters: dose 10 mg/kg, time 0 - last, route oral; conditions: in vivo
BaF3 [3] = test: Induction of apoptosis in mouse BA/F3 cells expressing NRAS-G12D mutant assessed as increase in cleaved caspase-3 levels at 5 uM after 24 hrs by Western blot analysis; type: functional, cell-based; summary of the method: as §1
[4] = biological target: Tyrosine-protein kinase Blk (Homo sapiens) (UniProt P51451); test: Inhibition of human BLK at 1 uM relative to control
[5] = biological target: Discoidin domain-containing receptor 2 (Homo sapiens) (UniProt Q16832); test: Inhibition of human DDR2 at 1 uM relative to control
[6] = biological target: Tyrosine-protein kinase ABL2 (Homo sapiens) (UniProt P42684); test: Inhibition of human ABL2 at 1 uM relative to control
Tyrosine-protein kinase ABL2 (Homo sapiens), sequence (P42684 whole entry): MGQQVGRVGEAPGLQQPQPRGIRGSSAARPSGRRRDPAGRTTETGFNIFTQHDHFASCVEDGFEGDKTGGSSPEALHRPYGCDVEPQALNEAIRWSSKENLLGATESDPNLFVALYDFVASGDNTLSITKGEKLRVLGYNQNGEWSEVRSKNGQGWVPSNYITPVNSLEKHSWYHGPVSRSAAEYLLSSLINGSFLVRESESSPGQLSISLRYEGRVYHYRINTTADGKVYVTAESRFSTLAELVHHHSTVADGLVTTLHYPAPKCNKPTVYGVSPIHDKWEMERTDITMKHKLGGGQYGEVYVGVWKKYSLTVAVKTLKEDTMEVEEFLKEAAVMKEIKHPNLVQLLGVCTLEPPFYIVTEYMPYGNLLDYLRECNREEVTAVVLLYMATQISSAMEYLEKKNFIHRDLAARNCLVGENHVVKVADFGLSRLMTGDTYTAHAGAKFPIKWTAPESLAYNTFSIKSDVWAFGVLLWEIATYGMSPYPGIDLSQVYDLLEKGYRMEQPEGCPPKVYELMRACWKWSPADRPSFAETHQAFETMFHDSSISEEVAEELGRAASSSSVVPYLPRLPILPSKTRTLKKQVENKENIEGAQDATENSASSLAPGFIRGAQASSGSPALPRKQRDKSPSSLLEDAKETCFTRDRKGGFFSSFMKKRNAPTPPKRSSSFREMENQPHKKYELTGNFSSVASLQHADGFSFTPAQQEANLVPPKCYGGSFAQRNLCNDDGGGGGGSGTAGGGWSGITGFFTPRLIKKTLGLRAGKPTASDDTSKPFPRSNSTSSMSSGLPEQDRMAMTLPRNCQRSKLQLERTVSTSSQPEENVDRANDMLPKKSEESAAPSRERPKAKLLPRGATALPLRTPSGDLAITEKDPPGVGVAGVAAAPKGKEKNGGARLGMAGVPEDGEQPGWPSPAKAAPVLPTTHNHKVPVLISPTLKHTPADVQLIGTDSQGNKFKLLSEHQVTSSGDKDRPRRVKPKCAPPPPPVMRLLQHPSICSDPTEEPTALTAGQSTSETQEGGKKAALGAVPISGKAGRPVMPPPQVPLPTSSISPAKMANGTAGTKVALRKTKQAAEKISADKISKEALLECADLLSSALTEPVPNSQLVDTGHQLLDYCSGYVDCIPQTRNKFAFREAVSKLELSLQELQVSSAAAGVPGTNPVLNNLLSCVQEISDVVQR

[7] = biological target: Tyrosine-protein kinase HCK (Homo sapiens) (UniProt P08631); test: Inhibition of human HCK at 1 uM relative to control
Tyrosine-protein kinase HCK (Homo sapiens), sequence (P08631 2-526 limits assumed): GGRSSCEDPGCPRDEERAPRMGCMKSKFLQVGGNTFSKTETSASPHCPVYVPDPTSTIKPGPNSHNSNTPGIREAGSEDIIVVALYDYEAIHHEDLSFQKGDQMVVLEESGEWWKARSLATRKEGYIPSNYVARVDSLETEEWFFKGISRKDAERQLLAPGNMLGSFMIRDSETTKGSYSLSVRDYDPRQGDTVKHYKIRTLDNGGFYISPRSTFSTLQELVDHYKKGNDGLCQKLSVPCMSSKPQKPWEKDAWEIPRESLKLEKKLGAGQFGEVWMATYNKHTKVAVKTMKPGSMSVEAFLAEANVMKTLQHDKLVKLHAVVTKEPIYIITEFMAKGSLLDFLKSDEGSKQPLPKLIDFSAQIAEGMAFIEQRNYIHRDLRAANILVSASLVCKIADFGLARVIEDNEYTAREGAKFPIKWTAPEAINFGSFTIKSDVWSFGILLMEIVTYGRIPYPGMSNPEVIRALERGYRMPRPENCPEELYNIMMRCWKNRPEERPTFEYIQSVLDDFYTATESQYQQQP

[8] = biological target: Tyrosine-protein kinase Fyn (Homo sapiens) (UniProt P06241); test: Inhibition of human FYN at 1 uM relative to control
[9] = biological target: Tyrosine-protein kinase Yes (Homo sapiens) (UniProt P07947); test: Inhibition of human YES at 1 uM relative to control
[10] = biological target: Tyrosine-protein kinase JAK1 (Homo sapiens) (UniProt P23458); test: Inhibition of human JAK1 at 1 uM relative to control
Tyrosine-protein kinase JAK1 (Homo sapiens), sequence (P23458 whole entry): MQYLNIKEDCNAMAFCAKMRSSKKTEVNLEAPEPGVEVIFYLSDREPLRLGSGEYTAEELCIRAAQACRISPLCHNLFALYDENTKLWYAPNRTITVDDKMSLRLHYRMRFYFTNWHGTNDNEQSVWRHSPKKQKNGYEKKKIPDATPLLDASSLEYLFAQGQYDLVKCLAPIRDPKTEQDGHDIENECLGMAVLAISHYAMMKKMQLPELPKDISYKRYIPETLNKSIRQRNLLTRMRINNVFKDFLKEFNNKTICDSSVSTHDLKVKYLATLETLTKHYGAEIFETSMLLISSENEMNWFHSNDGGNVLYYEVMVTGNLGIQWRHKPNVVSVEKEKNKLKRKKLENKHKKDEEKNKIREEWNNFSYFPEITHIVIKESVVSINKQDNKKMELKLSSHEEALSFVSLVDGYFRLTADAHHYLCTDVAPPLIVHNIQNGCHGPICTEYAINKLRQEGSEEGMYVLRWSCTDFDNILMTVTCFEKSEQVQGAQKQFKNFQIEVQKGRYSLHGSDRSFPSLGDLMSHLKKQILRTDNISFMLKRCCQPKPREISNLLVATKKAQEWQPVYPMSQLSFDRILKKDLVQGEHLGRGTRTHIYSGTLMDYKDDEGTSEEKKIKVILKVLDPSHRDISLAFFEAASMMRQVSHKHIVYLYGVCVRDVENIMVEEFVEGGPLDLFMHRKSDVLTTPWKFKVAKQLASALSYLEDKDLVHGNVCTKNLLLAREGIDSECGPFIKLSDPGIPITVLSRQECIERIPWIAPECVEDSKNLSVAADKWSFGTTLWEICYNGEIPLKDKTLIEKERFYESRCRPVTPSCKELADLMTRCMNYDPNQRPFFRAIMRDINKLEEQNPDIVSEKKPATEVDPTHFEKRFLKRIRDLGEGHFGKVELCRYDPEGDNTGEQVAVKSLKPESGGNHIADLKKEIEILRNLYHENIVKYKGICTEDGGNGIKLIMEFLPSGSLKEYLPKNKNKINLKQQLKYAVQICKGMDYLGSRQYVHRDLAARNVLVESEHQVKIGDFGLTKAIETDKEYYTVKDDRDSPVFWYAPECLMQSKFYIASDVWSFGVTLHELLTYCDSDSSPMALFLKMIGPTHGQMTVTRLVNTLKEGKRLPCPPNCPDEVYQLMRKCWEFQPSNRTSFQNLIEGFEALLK

[11] = biological target: Fibroblast growth factor receptor 2 (Homo sapiens) (UniProt P21802); test: Inhibition of human FGFR2 at 1 uM relative to control
[12] = biological target: Serine/threonine-protein kinase SIK1 (Homo sapiens) (UniProt P57059); test: Inhibition of human SIK1 at 1 uM relative to control
Serine/threonine-protein kinase SIK1 (Homo sapiens), sequence (P57059 whole entry): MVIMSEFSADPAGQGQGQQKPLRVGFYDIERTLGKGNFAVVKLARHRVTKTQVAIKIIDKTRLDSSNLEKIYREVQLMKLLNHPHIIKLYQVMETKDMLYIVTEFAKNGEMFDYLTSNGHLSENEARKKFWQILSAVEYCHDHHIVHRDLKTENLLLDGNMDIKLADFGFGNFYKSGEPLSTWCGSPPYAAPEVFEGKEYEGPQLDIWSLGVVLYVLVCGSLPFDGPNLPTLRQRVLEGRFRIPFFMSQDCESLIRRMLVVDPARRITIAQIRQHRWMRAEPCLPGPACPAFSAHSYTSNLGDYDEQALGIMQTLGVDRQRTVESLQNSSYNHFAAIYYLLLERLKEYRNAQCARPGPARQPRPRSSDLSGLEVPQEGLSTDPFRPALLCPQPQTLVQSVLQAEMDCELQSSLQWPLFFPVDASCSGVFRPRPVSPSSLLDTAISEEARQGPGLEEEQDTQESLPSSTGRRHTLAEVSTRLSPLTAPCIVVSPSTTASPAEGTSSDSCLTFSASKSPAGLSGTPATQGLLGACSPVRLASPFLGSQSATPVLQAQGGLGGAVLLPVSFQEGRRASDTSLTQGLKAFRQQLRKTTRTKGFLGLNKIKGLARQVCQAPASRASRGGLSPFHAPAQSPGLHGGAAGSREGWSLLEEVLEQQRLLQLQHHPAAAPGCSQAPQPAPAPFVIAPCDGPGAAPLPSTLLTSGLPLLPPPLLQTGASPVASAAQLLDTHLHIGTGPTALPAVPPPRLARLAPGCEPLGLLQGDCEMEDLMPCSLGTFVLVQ

[13] = biological target: Ephrin type-A receptor 1 (Homo sapiens) (UniProt P21709); test: Inhibition of human EphA1 at 1 uM relative to control
BaF3 [14] = test: Induction of apoptosis in mouse BA/F3 cells expressing NRAS-G12D mutant assessed as increase in apoptotic cell after 24 hrs by annexin V/propidium iodide staining based FACS analysis; type: functional
Summary of the method: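 Apoptosis scored by flow cytometry after FITC-annexin V/propidium iodide dual staining following 24 h exposure, at 1 µM or a range of indicated concentrations; three independent experiments, mean with SD, one-way ANOVA.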

OCI-AML-3 [15] = test: Antileukemic activity against human OCI-AML3 cells harboring NRAS-Q61L mutant xenografted in immunodeficient mouse assessed as tumor volume at 25 mg/kg/day, po qd administered on day 21 post implantation measured on day 20 post dose (reference value: 100%); type: functional
OCI-AML-3 [16] = test: Antileukemic activity against human OCI-AML3 cells harboring NRAS-Q61L mutant xenografted in immunodeficient po dosed mouse administered qd on day 21 post implantation measured on day 20 post dose; type: functional, organism-based
Activated CDC42 kinase 1 = Activated CDC42 kinase 1 (Homo sapiens, UniProt Q07912); conditions: 1 uM
Activated CDC42 kinase 1, sequence (Q07912 whole entry, looked up): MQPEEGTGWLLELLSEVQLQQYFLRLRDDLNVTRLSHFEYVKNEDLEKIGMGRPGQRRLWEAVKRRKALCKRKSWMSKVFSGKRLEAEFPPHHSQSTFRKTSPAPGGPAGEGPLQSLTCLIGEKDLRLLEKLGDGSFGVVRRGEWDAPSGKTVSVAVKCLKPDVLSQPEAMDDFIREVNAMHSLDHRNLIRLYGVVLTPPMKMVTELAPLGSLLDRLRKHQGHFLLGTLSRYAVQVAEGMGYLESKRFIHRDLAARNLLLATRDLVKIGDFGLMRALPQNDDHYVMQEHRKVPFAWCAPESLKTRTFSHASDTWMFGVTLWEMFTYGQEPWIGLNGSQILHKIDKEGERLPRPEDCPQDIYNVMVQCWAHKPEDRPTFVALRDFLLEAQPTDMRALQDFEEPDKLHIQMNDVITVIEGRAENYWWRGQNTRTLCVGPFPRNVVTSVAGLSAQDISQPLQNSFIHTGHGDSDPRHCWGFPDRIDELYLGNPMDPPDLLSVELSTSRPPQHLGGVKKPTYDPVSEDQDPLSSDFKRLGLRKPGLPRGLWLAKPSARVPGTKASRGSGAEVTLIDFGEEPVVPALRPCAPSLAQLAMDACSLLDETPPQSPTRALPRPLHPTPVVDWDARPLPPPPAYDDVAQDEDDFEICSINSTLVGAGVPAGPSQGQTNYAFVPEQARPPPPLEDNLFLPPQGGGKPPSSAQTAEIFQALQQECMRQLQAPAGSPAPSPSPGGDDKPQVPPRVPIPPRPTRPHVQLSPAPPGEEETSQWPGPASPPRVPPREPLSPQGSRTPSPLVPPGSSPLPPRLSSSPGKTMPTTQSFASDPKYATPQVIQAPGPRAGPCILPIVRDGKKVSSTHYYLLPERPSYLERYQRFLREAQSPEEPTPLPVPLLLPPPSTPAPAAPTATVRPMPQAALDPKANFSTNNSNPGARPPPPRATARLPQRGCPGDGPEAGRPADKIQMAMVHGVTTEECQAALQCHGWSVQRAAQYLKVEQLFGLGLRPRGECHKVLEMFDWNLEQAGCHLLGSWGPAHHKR

[17] = biological target: T1, Mitogen-activated protein kinase kinase kinase kinase 2 (Homo sapiens) (UniProt Q12851); conditions: 1 uM
T1 sequence (whole entry): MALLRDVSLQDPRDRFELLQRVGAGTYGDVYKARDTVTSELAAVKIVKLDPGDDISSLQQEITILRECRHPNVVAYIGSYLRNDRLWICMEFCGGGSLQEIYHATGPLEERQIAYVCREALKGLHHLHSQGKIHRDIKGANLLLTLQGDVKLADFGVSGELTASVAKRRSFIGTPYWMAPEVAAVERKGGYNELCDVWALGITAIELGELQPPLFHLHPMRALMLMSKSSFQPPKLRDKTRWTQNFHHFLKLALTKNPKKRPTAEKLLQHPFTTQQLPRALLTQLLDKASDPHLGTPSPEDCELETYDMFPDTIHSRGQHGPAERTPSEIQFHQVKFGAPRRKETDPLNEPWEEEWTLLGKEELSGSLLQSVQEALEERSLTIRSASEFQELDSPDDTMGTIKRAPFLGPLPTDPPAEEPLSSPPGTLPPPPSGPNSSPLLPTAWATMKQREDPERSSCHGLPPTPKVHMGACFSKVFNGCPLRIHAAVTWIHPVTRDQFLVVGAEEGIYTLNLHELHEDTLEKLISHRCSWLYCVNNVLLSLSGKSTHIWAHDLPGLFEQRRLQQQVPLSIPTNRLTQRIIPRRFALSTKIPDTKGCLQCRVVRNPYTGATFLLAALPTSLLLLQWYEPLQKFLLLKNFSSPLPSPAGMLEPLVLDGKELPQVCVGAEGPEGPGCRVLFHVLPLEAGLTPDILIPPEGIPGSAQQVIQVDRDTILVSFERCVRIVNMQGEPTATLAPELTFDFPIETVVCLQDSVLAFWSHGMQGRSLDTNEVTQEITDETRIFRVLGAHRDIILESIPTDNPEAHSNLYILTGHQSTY

Row | Structure (SMILES) | Activity (BaF3 [1]) | AUC(0-t) [2] | Activity (BaF3 [3]) | inhibition [4] | inhibition [5] | inhibition [6] | inhibition [7] | inhibition [8] | inhibition [9] | inhibition [10] | inhibition [11] | inhibition [12] | inhibition [13] | Activity (BaF3 [14]) | Activity (OCI-AML-3 [15]) | Activity (OCI-AML-3 [16]) | inhibition (Activated CDC42 kinase 1) | inhibition [17]
1 | CC(=O)N1CCN(c2ccc(Nc3ncc4c(n3)N(C)C(=O)N(c3cc(NC(=O)c5cccc(C(F)(F)F)c5)ccc3C)C4)cn2)CC1 | Active |  |  |  |  |  |  |  |  |  |  |  |  |  |  |  |  | 
2 | Cc1ccc(NC(=O)c2cccc(C(F)(F)F)c2)cc1N1Cc2cnc(N)nc2N(C)C1=O |  | 36400 ng·h/mL | Active | 95.9% | 98.1% | 98.3% | 98.9% | 99.2% | 99.7% | 94.9% | 93.5% | 91.6% | 90.7% | Dose-dependent effect | 14.9% | Dose-dependent effect | 100% | 93.8%
